# Assay results taken from paper PMC7495496 (DNA repair, 2019).
# Numbering of substitutions follows the chain as printed. “Also recorded” adds a separate entry of the source. Read-outs that look alike come from different tables or passages of the source. Square brackets hold non-standard residues; d marks the D form. Ends that are not written are not given here. Phe(4-F) = N[C@@H](Cc1ccc(F)cc1)C(=O)O
# How the values were obtained:
# [1] = molecular target: T1, xlKu80 vWA(S229A) (Xenopus laevis, UniProt Q6DDS9, C190S/DEL171-188/S229A); assay: 19F NMR binding study, xlKu80 vWA; conditions: for binding affinity change resulting from S229A mutation: xlKu80 vWA(S229A) compared with unmodified xlKu80 vWA
# T1 sequence (Q6DDS9 with tags, fused parts or gaps DEL171-188/C190S/S229A limits assumed): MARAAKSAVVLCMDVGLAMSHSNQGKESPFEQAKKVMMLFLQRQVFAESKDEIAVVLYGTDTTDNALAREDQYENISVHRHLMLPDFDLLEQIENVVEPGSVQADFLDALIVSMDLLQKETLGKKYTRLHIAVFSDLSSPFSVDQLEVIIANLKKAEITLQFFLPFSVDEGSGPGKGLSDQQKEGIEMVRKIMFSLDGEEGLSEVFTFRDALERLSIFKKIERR
# How it was run: (§1)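 Protein (0.2 mM; wild-type-derived or S229A vWA construct, His-tagged, expressed by autoinduction in E. coli BL21(DE3), Ni-NTA and gel filtration purified) titrated with XLF KBMX peptide carrying 4-fluoro-L-Phe at the penultimate position. Peptide stock held protease inhibitor cocktail. ¹⁹F spectra at 564.279 MHz, 25 °C. Internal standard 0.2 mM 4-fluorobenzamide (−34.9 ppm vs external TFA).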
# [2] = molecular target: T2, xlKu80 vWA (Xenopus laevis, UniProt Q6DDS9, C190S/DEL171-188); assay: 19F NMR binding study, xlKu80 vWA; conditions: 0.2 mM xlKu80 vWA; peptide 0.2, 0.4 and 1.0 mM; 25 °C; 150 mM NaCl, 25 mM HEPES
# T2 sequence (Q6DDS9 with tags, fused parts or gaps DEL171-188/C190S limits assumed): T1 sequence (Q6DDS9 with tags, fused parts or gaps DEL171-188/C190S/S229A limits assumed) with A211S
# How it was run: as §1
# [3] = molecular target: T1, xlKu80 vWA(S229A); assay: X-ray crystallography of xlKu80 vWA; type: binding; conditions: crystal of xlKu80 vWA(S229A)-KBMX^XLF, PDB: 6TYX, 1.90 Å
# [4] = molecular target: fluorescein-labeled human APLF KBM peptide (human); assay: fluorescence polarisation
# [5] = molecular target: fluorescein-labeled human APLF KBM peptide (human); assay: fluorescence polarisation; remark: listed apart in the source
substance,measurement,setting,value
KBMX^XLF peptide: KBMX peptide from XLF (KPKKKAKGL[Phe(4-F)]M; not fully specified; printed as KPKKKAKGLF*M),binding affinity change resulting from S229A mutation,[1]; 19F NMR,increases dramatically; also recorded: dramatically increased affinity
same,binding affinity change resulting from S229A mutation,"[1]; 19F NMR, listed as KBMX^XLF motif peptide",capable of binding
same,19F NMR binding to xlKu80 vWA,[2],negligible
same,binding confirmed by X-ray crystallography,[3],further confirmed by X-ray crystallography
KPKKKAKGLF*M [fluorinated XLF KBMX peptide],19F NMR linewidth in the presence of vWA(S229A),"[1]; 0.2 mM xlKu80 vWA(S229A), 1:1 ratio, 25 °C, 150 mM NaCl, 25 mM HEPES, 1 mM TCEP, 1 mM EDTA, 10 % D2O",109 Hz
same,exchange between 19F resonances of bound and free peptide,"[1]; 19F NMR, 0.2 mM xlKu80 vWA(S229A) plus 0.2, 0.3, 0.4 mM peptide, 25 °C",slow exchange
"human Ku80 von Willebrand domain (hsKu80 vWA), 1–240 aa, F47Q/F88Q/L234Q/F237Y (from UniProt P13010 1-240) (domain or fragment)",Kd,[4],0.162 nM
same,Kd,[5],162 nM
isolated Xenopus laevis Ku80 von Willebrand A-like domain (xlKu80 vWA) (domain or fragment),Kd,[4],0.131 nM
same,Kd,[5],131 nM
